# In PubChem BioAssay AID504354 (Broad Institute, 2011):
# Active and inactive are the calls of the source.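 The calls were made as follows: active = curve reaches 10% of the strong reference activator's caspase signal at or below the top valid tested dose; inactive = signal moves in the opposite direction, or the rest.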
# Assay: caspase activation in unprimed MEWO cells, dose response, counter-screen for A1 inhibitor project, cell-based, luminescence, dry powder, set 2 (AID 504354)
# Conditions: caspase-Glo luminescence, 3 h, hits give high values; at 35 µM unless noted
# Procedure, shortened: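 System: unprimed MEWO cell line expressing A1; Amount: 2500 cells/well; Medium: RPMI-1640 plus 10% FBS; Doses: pin-transferred compound; Schedule: 3 h compound treatment at 37 °C, 1 h reagent at RT; Detection: CaspaseGlo luminescence, reagent mixed 1:1 with 50 mM HEPES; Read-out basis: caspase activity from luminescent signal.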
row,Structure (SMILES),caspase activation
1,Cn1c(=O)c([N+](=O)[O-])c(Cl)c2ccccc21,4.66% [at 8 µM] (inactive)
2,O=C(Oc1cccc(/C=N/Nc2nc(Nc3ccccc3)nc(N3CCOCC3)n2)c1)c1ccco1,2.6% [at 16 µM] (inactive)
3,O=c1oc2ccccc2c(Sc2ccccc2)c1[N+](=O)[O-],-5.15% (inactive)
4,O=c1oc2ccccc2c(Nc2cc(Cl)cc(Cl)c2)c1[N+](=O)[O-],-1.06% [at 8 µM] (inactive)
5,Cc1ccc(Sc2c([N+](=O)[O-])cnc3ccccc23)cc1,6.63% [at 16 µM] (inactive)
6,Cc1ccc(Sc2c([N+](=O)[O-])c(=O)oc3ccccc23)cc1,-4.32% (inactive)
7,Cc1ccc(Nc2c([N+](=O)[O-])c(=O)oc3ccccc23)cc1,1.87% [at 2.1 µM] (inactive)
8,O=c1oc2ccccc2c(Cl)c1[N+](=O)[O-],-4.52% [at 16 µM] (inactive)
9,Cn1c(=O)c([N+](=O)[O-])c(Nc2ccc(Cl)cc2)c2ccccc21,1.87% [at 1 µM] (inactive)
10,Cc1ccc(Sc2c([N+](=O)[O-])c(=O)n(C)c3ccccc23)cc1,2.38% (inactive)
11,O=c1oc2ccccc2c(N2CCCCC2)c1[N+](=O)[O-],-1.32% [at 16 µM] (inactive)
12,CCOC(=O)N1CCN(c2c([N+](=O)[O-])c(=O)n(C)c3ccccc23)CC1,2.35% (inactive)
13,CN1C(=O)C(C)(C)N(Cc2ccccc2)c2ccccc21,0.935% [at 2.1 µM] (inactive)
14,CCSc1c([N+](=O)[O-])c(=O)oc2ccccc12,-0.935% [at 0.26 µM] (inactive)
15,CCOCCCNc1c([N+](=O)[O-])c(=O)n(C)c2ccccc12,2.4% (inactive)
16,Cn1c(=O)c([N+](=O)[O-])c(Oc2ccccc2)c2ccccc21,2.97% [at 0.135 µM] (inactive)
17,O=[N+]([O-])c1cnc2ccccc2c1Sc1ccccc1,5.29% [at 16 µM] (inactive)
18,Cc1ccc(Nc2c([N+](=O)[O-])c(=O)n(C)c3ccccc23)cc1,1.4% [at 1 µM] (inactive)
19,Cn1c(=O)c([N+](=O)[O-])c(-n2cnc3ccccc32)c2ccccc21,1.87% [at 4.2 µM] (inactive)
20,Cc1ccc(Sc2cc(=O)n(C)c3ccccc23)cc1,-6.38% (inactive)
